Assay results reported in ChEMBL document CHEMBL1125643, “N-(5-fluorobenzothiazol-2-yl)-2-guanidinothiazole-4-carboxamide. A novel, systemically active antitumor agent effective against 3LL Lewis lung carcinoma” (J Med Chem, 1991).
“And” between values parts separate entries of the source, which are not always exact repeats. Equal entries are not always repeated.

Tests used:
[1] = Drug related lethality is percent animals in treated groups dying prior to first tumor related death in untreated groups measured in BDF1 mice after po administration at 400 mg/kg dose; format: toxicity, organism-based; parameters: dose 400 mg/kg, route oral; conditions: BDF1, mus sp., in vivo, read-out: Lethality
Summary of the method: (§1)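 Female BDF1 mice (18–20 g) were implanted in the tail vein with 6×10^5 3LL cells in 0.20 mL RPMI 1640, seven per group. Drug was dissolved in DMSO (20% final) and diluted with saline to a fine suspension. Mice were dosed orally, 200 μL, from day 2 to day 9 (8 treatments). Lethality is the percentage of treated mice dying before the first tumor-related death among untreated controls.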

Mus sp. [2] = test: In vivo activity measured against 3LL metastasis in BDF1 mice after po administration at 50 mg/kg dose, dosing on days 2-8 after tumor challenge; format: functional
Summary of the method: (§2)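 Female BDF1 mice (18–20 g) given 6×10^5 log-phase 3LL cells iv via tail vein in 0.20 mL RPMI 1640, randomized, 7 per group. Drug freshly dissolved in DMSO (20% of final volume) and diluted with sterile saline to a fine suspension. Dosed 200 μL ip or po, 8 treatments from day 2. Survival monitored daily. %T/C = MST treated/MST control × 100, given as mean (s.e.) over repeat experiments.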

[3] = Drug related lethality is percent animals in treated groups dying prior to first tumor related death in untreated groups measured in BDF1 mice after ip administration at 50 mg/kg dose; format: toxicity, organism-based; parameters: dose 50 mg/kg, route intraperitoneal; conditions: BDF1, mus sp., in vivo, read-out: Lethality
Summary of the method: (§3)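 Female BDF1 mice (18–20 g) were implanted in the lateral tail vein with 6×10^5 log-phase 3LL cells in 0.20 mL RPMI 1640 and then randomized, seven per group. Drug was dissolved in DMSO (20% of final volume) and diluted with sterile saline to a fine suspension. Mice received 200 μL ip daily from day 2 to day 9 (8 treatments) and were monitored daily. Lethality counted deaths before the first tumor-related control death.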

[4] = Drug related lethality is percent animals in treated groups dying prior to first tumor related death in untreated groups measured in BDF1 mice after po administration at 200 mg/kg dose; format: toxicity, organism-based; parameters: dose 200 mg/kg, route oral; conditions: BDF1, mus sp., in vivo, read-out: Lethality; summary of the method: as §1
[5] = Drug related lethality is percent animals in treated groups dying prior to first tumor related death in untreated groups measured in BDF1 mice after ip administration at 25 mg/kg dose; format: toxicity, organism-based; parameters: dose 25 mg/kg, route intraperitoneal; conditions: BDF1, mus sp., in vivo, read-out: Lethality; summary of the method: as §3
Mus sp. [6] = test: In vivo activity measured against 3LL metastasis in BDF1 mice after ip administration at 50 mg/kg dose, dosing on days 2-8 after tumor challenge; format: functional; conditions: route intraperitoneal; summary of the method: as §2
Mus sp. [7] = test: In vivo activity measured against 3LL metastasis in BDF1 mice after ip administration at 6.25 mg/kg dose, dosing on days 2-8 after tumor challenge; format: functional; conditions: route intraperitoneal; summary of the method: as §2
[8] = Drug related lethality is percent animals in treated groups dying prior to first tumor related death in untreated groups measured in BDF1 mice after ip administration at 200 mg/kg dose; format: toxicity, organism-based; parameters: dose 200 mg/kg, route intraperitoneal; conditions: BDF1, mus sp., in vivo, read-out: Lethality; summary of the method: as §3
Mus sp. [9] = test: In vivo activity measured against 3LL metastasis in BDF1 mice after po administration at 25 mg/kg dose, dosing on days 2-8 after tumor challenge; format: functional; summary of the method: as §2
[10] = Drug related lethality is percent animals in treated groups dying prior to first tumor related death in untreated groups measured in BDF1 mice after po administration at 25 mg/kg dose; format: toxicity, organism-based; parameters: dose 25 mg/kg, route oral; conditions: BDF1, mus sp., in vivo, read-out: Lethality; summary of the method: as §1
[11] = Drug related lethality is percent animals in treated groups dying prior to first tumor related death in untreated groups measured in BDF1 mice after ip administration at 12.5 mg/kg dose; format: toxicity, organism-based; parameters: dose 12.5 mg/kg, route intraperitoneal; conditions: BDF1, mus sp., in vivo, read-out: Lethality; summary of the method: as §3
[12] = Drug related lethality is percent animals in treated groups dying prior to first tumor related death in untreated groups measured in BDF1 mice after po administration at 50 mg/kg dose; format: toxicity, organism-based; parameters: dose 50 mg/kg, route oral; conditions: BDF1, mus sp., in vivo, read-out: Lethality; summary of the method: as §1
Mus sp. [13] = test: In vivo activity measured against 3LL metastasis in BDF1 mice after ip administration at 25 mg/kg dose, dosing on days 2-8 after tumor challenge; format: functional; conditions: route intraperitoneal; summary of the method: as §2
[14] = Drug related lethality is percent animals in treated groups dying prior to first tumor related death in untreated groups measured in BDF1 mice after ip administration at 100 mg/kg dose; format: toxicity, organism-based; parameters: dose 100 mg/kg, route intraperitoneal; conditions: BDF1, mus sp., in vivo, read-out: Lethality; summary of the method: as §3
[15] = Drug related lethality is percent animals in treated groups dying prior to first tumor related death in untreated groups measured in BDF1 mice after po administration at 100 mg/kg dose; format: toxicity, organism-based; parameters: dose 100 mg/kg, route oral; conditions: BDF1, mus sp., in vivo, read-out: Lethality; summary of the method: as §1
[16] = Drug related lethality is percent animals in treated groups dying prior to first tumor related death in untreated groups measured in BDF1 mice after po administration at 12.5 mg/kg dose; format: toxicity, organism-based; parameters: dose 12.5 mg/kg, route oral; conditions: BDF1, mus sp., in vivo, read-out: Lethality; summary of the method: as §1
[17] = Drug related lethality is percent animals in treated groups dying prior to first tumor related death in untreated groups measured in BDF1 mice after ip administration at 400 mg/kg dose; format: toxicity, organism-based; parameters: dose 400 mg/kg, route intraperitoneal; conditions: BDF1, mus sp., in vivo, read-out: Lethality; summary of the method: as §3
Mus sp. [18] = test: In vivo activity was measured against 3LL metastasis in BDF1 mice after po administration at 100 mg/kg dose, dosing on days 2-8 after tumor challenge; format: functional; summary of the method: as §2
Mus sp. [19] = test: In vivo activity measured against 3LL metastasis in BDF1 mice after ip administration at 100 mg/kg dose, dosing on days 2-8 after tumor challenge; format: functional; conditions: route intraperitoneal; summary of the method: as §2
Mus sp. [20] = test: In vivo activity measured against 3LL metastasis in BDF1 mice after po administration at 200 mg/kg dose, dosing on days 2-8 after tumor challenge; format: functional; summary of the method: as §2
[21] = Drug related lethality is percent animals in treated groups dying prior to first tumor related death in untreated groups measured in BDF1 mice after ip administration at 6.25 mg/kg dose; format: toxicity, organism-based; parameters: dose 6.25 mg/kg, route intraperitoneal; conditions: BDF1, mus sp., in vivo, read-out: Lethality; summary of the method: as §3
Mus sp. [22] = test: In vivo activity measured against 3LL metastasis in BDF1 mice after ip administration at 12.5 mg/kg dose, dosing on days 2-8 after tumor challenge; format: functional; conditions: route intraperitoneal; summary of the method: as §2
Mus sp. [23] = test: In vivo activity measured against 3LL metastasis in BDF1 mice after ip administration at 200 mg/kg dose, dosing on days 2-8 after tumor challenge; format: functional; conditions: route intraperitoneal; summary of the method: as §2
[24] = Drug related lethality is percent animals in treated groups dying prior to first tumor related death in untreated groups measured in BDF1 mice after ip administration at 400 mg/kg dose days 3 after tumor challenge; conditions: BDF1, mus sp., in vivo
[25] = Drug related lethality is percent animals in treated groups dying prior to first tumor related death in untreated groups measured in BDF1 mice after ip administration at 300 mg/kg dose days 3 after tumor challenge; conditions: BDF1, mus sp., in vivo
Mus sp. [26] = test: In vivo activity measured against 3LL metastasis in BDF1 mice after iv administration at 5 mg/kg dose, dosing on days 3 after tumor challenge; format: functional
[27] = Drug related lethality is percent animals in treated groups dying prior to first tumor related death in untreated groups measured in BDF1 mice after iv administration at 10 mg/kg dose 3 days after tumor challenge; format: toxicity, organism-based; parameters: dose 10 mg/kg, route intravenous; conditions: BDF1, mus sp., in vivo, read-out: Lethality
[28] = Drug related lethality is percent animals in treated groups dying prior to first tumor related death in untreated groups measured in BDF1 mice after iv administration at 5 mg/kg dose 3 days after tumor challenge; format: toxicity, organism-based; parameters: dose 5 mg/kg, route intravenous; conditions: BDF1, mus sp., in vivo, read-out: Lethality
[29] = Drug related lethality is percent animals in treated groups dying prior to first tumor related death in untreated groups measured in BDF1 mice after iv administration at 25 mg/kg dose 3 days after tumor challenge; format: toxicity, organism-based; parameters: dose 25 mg/kg, route intravenous; conditions: BDF1, mus sp., in vivo, read-out: Lethality
[30] = Drug related lethality is percent animals in treated groups dying prior to first tumor related death in untreated groups measured in BDF1 mice after iv administration at 30 mg/kg dose 3 days after tumor challenge; format: toxicity, organism-based; parameters: dose 30 mg/kg, route intravenous; conditions: BDF1, mus sp., in vivo, read-out: Lethality
[31] = Drug related lethality is percent animals in treated groups dying prior to first tumor related death in untreated groups measured in BDF1 mice after iv administration at 20 mg/kg dose 3 days after tumor challenge; format: toxicity, organism-based; parameters: dose 20 mg/kg, route intravenous; conditions: BDF1, mus sp., in vivo, read-out: Lethality
[32] = Drug related lethality is percent animals in treated groups dying prior to first tumor related death in untreated groups measured in BDF1 mice after iv administration at 15 mg/kg dose 3 days after tumor challenge; format: toxicity, organism-based; parameters: dose 15 mg/kg, route intravenous; conditions: BDF1, mus sp., in vivo, read-out: Lethality
Mus sp. [33] = test: In vivo activity against 3LL metastasis in BDF1 mice after iv administration at 18 mg/kg dose, dosing on days 3 after tumor challenge; format: functional
Mus sp. [34] = test: In vivo activity against 3LL metastasis in BDF1 mice after iv administration at 10 mg/kg dose, dosing on days 3 after tumor challenge; format: functional
[35] = Drug related lethality is percent animals in treated groups dying prior to first tumor related death in untreated groups measured in BDF1 mice after iv administration at 18 mg/kg dose 3 days after tumor challenge; format: toxicity, organism-based; parameters: dose 18 mg/kg, route intravenous; conditions: BDF1, mus sp., in vivo, read-out: Lethality
Mus sp. [36] = test: In vivo activity measured against 3LL metastasis in BDF1 mice after iv administration at 2.5 mg/kg dose, dosing on days 3 after tumor challenge; format: functional
Mus sp. [37] = test: In vivo activity measured against 3LL metastasis in BDF1 mice after iv administration at 20 mg/kg dose, dosing on days 3 after tumor challenge; format: functional
Mus sp. [38] = test: In vivo activity measured against 3LL metastasis in BDF1 mice after iv administration at 25 mg/kg dose, dosing on days 3 after tumor challenge; format: functional
Mus sp. [39] = test: In vivo activity measured against 3LL metastasis in BDF1 mice after iv administration at 15 mg/kg dose, dosing on days 3 after tumor challenge; format: functional
[40] = Drug related lethality is percent animals in treated groups dying prior to first tumor related death in untreated groups measured in BDF1 mice after iv administration at 2.5 mg/kg dose 3 days after tumor challenge; format: toxicity, organism-based; parameters: dose 2.5 mg/kg, route intravenous; conditions: BDF1, mus sp., in vivo, read-out: Lethality

N=C(N)Nc1nc(C(=O)Nc2nc3cc(F)ccc3s2)cs1
mortality [1]: 45.7%
T/C (Mus sp. [2]): 140.4%
mortality [3]: 0.43%
mortality [4]: 22.7%
mortality [5]: 0%
T/C (Mus sp. [6]): 153%
T/C (Mus sp. [7]): 112.7%
mortality [8]: 14.3%
T/C (Mus sp. [9]): 127%
mortality [10]: 1.78%
mortality [11]: 0%
mortality [12]: 2%
T/C (Mus sp. [13]): 153.8%
mortality [14]: 0%
mortality [15]: 5.7%
mortality [16]: 0%
mortality [17]: 42.9%
T/C (Mus sp. [18]): 157.7%
T/C (Mus sp. [19]): 160.7%
T/C (Mus sp. [20]): 119% and 150.3%
mortality [21]: 0%
T/C (Mus sp. [22]): 149.3%
T/C (Mus sp. [23]): 179.7%

O=P1(N(CCCl)CCCl)NCCCO1 (stereo not given) [CYCLOPHOSPHAMIDE ANHYDROUS]
mortality [24]: 14%
mortality [25]: 0%

COc1cccc2c1C(=O)c1c(O)c3c(c(O)c1C2=O)C[C@@](O)(C(=O)CO)C[C@@H]3O[C@H]1C[C@H](N)[C@H](O)[C@H](C)O1 [DOXORUBICIN]
T/C (Mus sp. [26]): 115%
mortality at 72 h [27]: 0%
mortality at 72 h [28]: 0%
mortality at 72 h [29]: 72%
mortality at 72 h [30]: 100%
mortality at 72 h [31]: 15%
mortality at 72 h [32]: 21%
T/C (Mus sp. [33]): 191%
T/C (Mus sp. [34]): 137%
mortality at 72 h [35]: 0%
T/C (Mus sp. [36]): 120%
T/C (Mus sp. [37]): 189%
T/C (Mus sp. [38]): 197%
T/C (Mus sp. [39]): 215%
mortality at 72 h [40]: 0%
